Experiment [1] relates to Nucleic Acid. Briefly: Binding affinity to human G4 telomeric quadruplex DNA assessed as change in melting temperature at 1 uM by FRET melting assay. The experiment is classed as nucleic-acid assay. Put shortly: (§1)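 FAM/TAMRA dual-labelled oligonucleotides diluted to 400 nM in 60 mM potassium cacodylate pH 7.4. Annealed at 95 °C for 10 min, then cooled to RT over 3–3.5 h. Compound diluted from a 1 mM stock (10% DMSO/90% 1 mM HCl) to 2× in buffer and mixed 1:1 with DNA. Fluorescence read every 0.5 °C over 30–100 °C with a 30 s hold. ΔTm from curve fitting; triplicate.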

For experiment [2], the system named is Nucleic Acid. Briefly: Binding affinity to human G4 telomeric quadruplex DNA assessed as change in melting temperature at 2 uM by FRET melting assay. It is filed as nucleic-acid assay. The procedure, abridged:
as §1

For experiment [3], the system named is Nucleic Acid. The experiment in a line: Binding affinity to HSP90A quadruplex DNA assessed as change in melting temperature at 1 uM by FRET melting assay. It is filed as nucleic-acid assay. As to conditions: Homo sapiens. The procedure, abridged: as §1
Experiment [4] has as its system Nucleic Acid. Briefly: Binding affinity to HSP90A quadruplex DNA assessed as change in melting temperature at 2 uM by FRET melting assay. As to conditions: Homo sapiens. It is filed as nucleic-acid assay. Put shortly:
as §1

Experiment [5] deals with Nucleic Acid. Briefly: Binding affinity to HSP90B quadruplex DNA assessed as change in melting temperature at 1 uM by FRET melting assay. It is filed as nucleic-acid assay. The settings on record: Homo sapiens. Put shortly:
as §1

The test system of experiment [6] is Nucleic Acid. The experiment in a line: Binding affinity to HSP90B quadruplex DNA assessed as change in melting temperature at 2 uM by FRET melting assay. The experiment is classed as nucleic-acid assay. As to conditions: Homo sapiens. The procedure, abridged:
as §1

Experiment [7] deals with Nucleic Acid. Briefly: Binding affinity to double stranded DNA assessed as change in melting temperature at 1 uM by FRET melting assay. It is filed as nucleic-acid assay. The procedure, abridged: as §1
The test system of experiment [8] is Nucleic Acid. Briefly: Binding affinity to double stranded DNA assessed as change in melting temperature at 2 uM by FRET melting assay. It is filed as nucleic-acid assay. The procedure, abridged:
as §1

Experiment [9] deals with Nucleic Acid. Briefly: Binding affinity to human 21-mer telomeric quadruplex F21T DNA assessed as change in melting temperature at 1 uM by FRET melting assay. The experiment is classed as nucleic-acid assay. Put shortly:
as §1

The test system of experiment [10] is Nucleic Acid. Briefly: Binding affinity to human 21-mer telomeric quadruplex F21T DNA assessed as change in melting temperature at 2 uM by FRET melting assay. The experiment is classed as nucleic-acid assay. The procedure, abridged: as §1
Experiment [11] relates to Nucleic Acid. Briefly: Binding affinity to c-kit2 quadruplex DNA assessed as change in melting temperature at 1 uM by FRET melting assay. The experiment is classed as nucleic-acid assay. The settings on record: Homo sapiens. Put shortly:
as §1

Experiment [12] relates to Nucleic Acid. The experiment in a line: Binding affinity to c-kit2 quadruplex DNA assessed as change in melting temperature at 2 uM by FRET melting assay. The experiment is classed as nucleic-acid assay. The settings on record: Homo sapiens. The procedure, abridged:
as §1

In experiment [13] the test system is Nucleic Acid. The experiment in a line: Binding affinity to k-ras quadruplex DNA assessed as change in melting temperature at 1 uM by FRET melting assay. The experiment is classed as nucleic-acid assay. As to conditions: Homo sapiens. The procedure, abridged:
as §1

Experiment [14] deals with Nucleic Acid. The experiment in a line: Binding affinity to k-ras quadruplex DNA assessed as change in melting temperature at 2 uM by FRET melting assay. The experiment is classed as nucleic-acid assay. As to conditions: Homo sapiens. Put shortly:
as §1

Another experiment concerns A549. The experiment in a line: Antiproliferative activity against human A549 cells after 96 hrs by neubauer haemocytometer analysis. As to conditions: in the assay text read “sulforhodamine B assay” for “neubauer haemocytometer analysis”. The experiment is classed as functional, cell-based. Put shortly:
(§2)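 Cancer lines seeded at 1000–4000 cells/well and WI38 fibroblasts at 6000/well, then grown 24 h. Compound added over a concentration range for 96 h. Cells fixed with 10% TCA (30 min, 4 °C), stained with 0.4% sulforhodamine B (15 min, RT), dye solubilized in 10 mM Tris base, A540 read. Normalized to untreated cells; IC50 interpolated at 50% absorbance. Triplicate.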

The subject of a further experiment is MCF7. Briefly: Antiproliferative activity against human MCF7 cells after 96 hrs by neubauer haemocytometer analysis. It is filed as functional, cell-based. As to conditions: in the assay text read “sulforhodamine B assay” for “neubauer haemocytometer analysis”. The procedure, abridged: as §2
Experiment [15] in a line: Antiproliferative activity against human RCC4 cells after 96 hrs by neubauer haemocytometer analysis. The experiment is classed as functional, cell-based. As to conditions: in the assay text read “sulforhodamine B assay” for “neubauer haemocytometer analysis”. Put shortly:
as §2

Experiment [16] in a line: Antiproliferative activity against human 786-O cells after 96 hrs by neubauer haemocytometer analysis. The experiment is classed as functional, cell-based. As to conditions: 786-0; in the assay text read “sulforhodamine B assay” for “neubauer haemocytometer analysis”. The procedure, abridged:
as §2

The next experiment deals with MIA PaCa-2. Briefly: Antiproliferative activity against human MIAPaCa2 cells after 96 hrs by neubauer haemocytometer analysis. As to conditions: in the assay text read “sulforhodamine B assay” for “neubauer haemocytometer analysis”. The experiment is classed as functional, cell-based. Put shortly: as §2
A general note: In SRB staining, fixed cells bind dye roughly in proportion to their protein.

The test system of a further experiment is WI-38. Briefly: Antiproliferative activity against human WI38 cells after 96 hrs by neubauer haemocytometer analysis. The experiment is classed as cell-based. The settings on record: in the assay text read “sulforhodamine B assay” for “neubauer haemocytometer analysis”. Put shortly:
as §2

Experiment [17] relates to duplex DNA. The experiment in a line: Binding affinity to duplex DNA assessed as change in melting temperature at 3 uM by FRET melting assay. As to conditions: Homo sapiens.
In experiment [18] the test system is duplex DNA. Described as above. The settings on record: Homo sapiens. This is another data set of the same source.
Experiment [19] deals with duplex DNA. The description is as above. The settings on record: Homo sapiens. The source holds these as a separate data set.

Eleven compounds from ChEMBL document CHEMBL2069306, “Sequences in the HSP90 promoter form G-quadruplex structures with selectivity for disubstituted phenyl bis-oxazole derivatives” (Bioorg Med Chem Lett, 2012) can be followed below.

`c1cc(-c2cnc(-c3ccc(OCCCCN4CCCC4)cc3)o2)cc(-c2cnc(-c3ccc(OCCCCN4CCCC4)cc3)o2)c1`: the ΔTm – broadly, the shift of the melting midpoint relative to a reference – in the experiment with Nucleic Acid [1] is 2 °C; in the experiment with Nucleic Acid [2] it was 15 °C; in the experiment with Nucleic Acid [3] it was 5 °C; in the experiment with Nucleic Acid [4] it was 19 °C; with Nucleic Acid [5], 2 °C; in the experiment with Nucleic Acid [6], 5 °C. Besides, the thermal shift (ΔTm) in the experiment with Nucleic Acid [7] and in the experiment on Nucleic Acid [8] was 0 °C throughout.
With `CN1CCN(CCc2ccc(-c3ncc(-c4cccc(-c5cnc(-c6ccc(CCN7CCN(C)CC7)cc6)o5)c4)o3)cc2)CC1`, the ΔTm with Nucleic Acid [1] is below 2 °C; in the experiment on Nucleic Acid [2], 2 °C; in the experiment with Nucleic Acid [3] it was 14 °C; in the experiment on Nucleic Acid [4] it was 23 °C; with Nucleic Acid [5], 2 °C; with Nucleic Acid [6], 7 °C. Besides, the ΔTm with Nucleic Acid [7] was 0 °C; in the experiment on Nucleic Acid [8], 0 °C; in the experiment on Nucleic Acid [9], below 2 °C; in the experiment with Nucleic Acid [10] it was 2 °C; with Nucleic Acid [11], below 2 °C; in the experiment on Nucleic Acid [12], 2 °C. Moreover, the ΔTm with Nucleic Acid [13] was 7 °C; in the experiment on Nucleic Acid [14], 17 °C; in the experiment on duplex DNA [17], below 1 °C; with duplex DNA [18] it was below 1 °C; in the experiment with duplex DNA [19], below 1 °C. Further, the IC50 came out at 1.02 µmol in the experiment with A549; 1.32 µmol in the experiment with MCF7; 0.94 µmol in [15]; 1.33 µmol in experiment [16]; 1.25 µmol in the experiment with MIA PaCa-2; 2.59 µmol in the experiment with WI-38.
Turning to `CC(C)N(Cc1ccc(-c2ncc(-c3cccc(-c4cnc(-c5ccc(CN(C(C)C)C(C)C)cc5)o4)c3)o2)cc1)C(C)C`, the ΔTm with Nucleic Acid [1] is below 2 °C; with Nucleic Acid [2], 2 °C; in the experiment with Nucleic Acid [3], 8 °C; in the experiment with Nucleic Acid [4] it was 8 °C; in the experiment with Nucleic Acid [5] it was 8 °C; in the experiment on Nucleic Acid [6] it was 9 °C. The thermal shift (ΔTm) in the experiment with Nucleic Acid [7] and in the experiment with Nucleic Acid [8] was 1 °C in each case.
Consider `c1cc(-c2cnc(-c3cccc(CN4CCCCC4)c3)o2)cc(-c2cnc(-c3cccc(CN4CCCCC4)c3)o2)c1`, for which the ΔTm is below 2 °C in the experiment with Nucleic Acid [1]; below 2 °C with Nucleic Acid [2]; 5 °C in the experiment with Nucleic Acid [3]; 8 °C in the experiment with Nucleic Acid [4]; 3 °C in the experiment with Nucleic Acid [5]; 6 °C in the experiment on Nucleic Acid [6]. Also, the ΔTm in the experiment with Nucleic Acid [7] and in the experiment with Nucleic Acid [8] was 1 °C in each case.
On to `c1cc(-c2cnc(-c3ccc(OCCN4CCCC4)cc3)o2)cc(-c2cnc(-c3ccc(OCCN4CCCC4)cc3)o2)c1`, for which the ΔTm with Nucleic Acid [1] was below 2 °C; with Nucleic Acid [2] it was below 2 °C; in the experiment with Nucleic Acid [3] it was 7 °C; in the experiment on Nucleic Acid [4] it was 14 °C; in the experiment on Nucleic Acid [5], 2 °C; in the experiment on Nucleic Acid [6] it was 6 °C. Also, the ΔTm with Nucleic Acid [7] and in the experiment with Nucleic Acid [8] was 0 °C in each case.
`c1cc(-c2cnc(-c3ccc(OCCCN4CCCC4)cc3)o2)cc(-c2cnc(-c3ccc(OCCCN4CCCC4)cc3)o2)c1`: the ΔTm in the experiment on Nucleic Acid [1] was below 2 °C; in the experiment with Nucleic Acid [2], below 2 °C; in the experiment on Nucleic Acid [3], 7 °C; in the experiment on Nucleic Acid [4] it was 14 °C; in the experiment with Nucleic Acid [5], 2 °C; with Nucleic Acid [6] it was 6 °C. Moreover, the thermal shift (ΔTm) in the experiment on Nucleic Acid [7] and in the experiment with Nucleic Acid [8] was 0 °C each time.
In the case of `c1cc(-c2cnc(-c3ccc(CN4CCOCC4)cc3)o2)cc(-c2cnc(-c3ccc(CN4CCOCC4)cc3)o2)c1`, the ΔTm is below 2 °C in the experiment on Nucleic Acid [1]; 2 °C in the experiment with Nucleic Acid [2]; 6 °C in the experiment with Nucleic Acid [3]; 6 °C in the experiment on Nucleic Acid [4]; 5 °C in the experiment with Nucleic Acid [5]; 6 °C in the experiment on Nucleic Acid [6]. Also, the shift in melting temperature (ΔTm) in the experiment with Nucleic Acid [7] and in the experiment with Nucleic Acid [8] was 0 °C in each case.
For `CN1CCN(Cc2ccc(-c3ncc(-c4cccc(-c5cnc(-c6ccc(CN7CCN(C)CC7)cc6)o5)c4)o3)cc2)CC1`, the shift in melting temperature (ΔTm) was below 2 °C in the experiment on Nucleic Acid [1]; 2 °C with Nucleic Acid [2]; 7 °C in the experiment on Nucleic Acid [3]; 16 °C with Nucleic Acid [4]; 3 °C in the experiment with Nucleic Acid [5]; 12 °C in the experiment with Nucleic Acid [6]. In addition, the shift in melting temperature (ΔTm) in the experiment on Nucleic Acid [7] and in the experiment with Nucleic Acid [8] was 0 °C each time.
Regarding `c1cc(-c2cnc(-c3ccc(CN4CCCC4)cc3)o2)cc(-c2cnc(-c3ccc(CN4CCCC4)cc3)o2)c1`, the ΔTm in the experiment with Nucleic Acid [1] was 2 °C; in the experiment on Nucleic Acid [2], 6 °C; in the experiment with Nucleic Acid [3], 7 °C; with Nucleic Acid [4] it was 14 °C; with Nucleic Acid [5], 2 °C; with Nucleic Acid [6] it was 4 °C. The shift in melting temperature (ΔTm) with Nucleic Acid [7] and in the experiment on Nucleic Acid [8] was 0 °C each time.
In the case of `c1cc(-c2cnc(-c3ccc(CN4CCCCCC4)cc3)o2)cc(-c2cnc(-c3ccc(CN4CCCCCC4)cc3)o2)c1`, the thermal shift (ΔTm) amounted to 3 °C in the experiment on Nucleic Acid [1]; 7 °C in the experiment with Nucleic Acid [2]; 8 °C with Nucleic Acid [3]; 9 °C in the experiment with Nucleic Acid [4]; 9 °C in the experiment on Nucleic Acid [5]; 11 °C in the experiment with Nucleic Acid [6]. For the same compound, the ΔTm with Nucleic Acid [7] and in the experiment on Nucleic Acid [8] was 1 °C in each case.
In the case of `CN1CCN(CCc2ccc(-c3ncc(-c4ccc(-c5cnc(-c6ccc(CCN7CCN(C)CC7)cc6)o5)cc4)o3)cc2)CC1`, the ΔTm in the experiment with Nucleic Acid [4], in the experiment on Nucleic Acid [6], in the experiment with Nucleic Acid [10], with Nucleic Acid [12] and in the experiment on Nucleic Acid [14] was below 5 °C throughout.
